In ChEMBL document CHEMBL3244255, “Methotrexate analogues. 10. Direct coupling of methotrexate and diethyl L-glutamate in the presence of peptide bond-forming reagents” (J Med Chem, 1978):
In brackets after ≈: the same amount, converted by molar mass.

Tests used:
[1] = Retardation factor of the compound using C6H6-MeOH-AcOH at ratio of 45:30:1 as solvent system by thin layer chromatography; assay type: physicochemical
[2] = Retardation factor of the compound using CHCl3-MeOH at ratio of 6:1 as solvent system by thin layer chromatography; assay type: physicochemical
[3] = Retardation factor of the compound using C6H6-MeOH-AcOH at ratio of 9:6:1 as solvent system by thin layer chromatography; assay type: physicochemical
[4] = Retardation factor of the compound using C6H6-MeOH-AcOH at ratio of 9:3:1 as solvent system by thin layer chromatography; assay type: physicochemical
[5] = Retardation factor of the compound using CHCl3-MeOH at ratio of 1:1 as solvent system by thin layer chromatography; assay type: physicochemical
L1210 [6] = assay: Antitumor activity against mouse L1210 cells xenografted in mouse assessed as increase in median host lifespan at 160 mg/kg, ip administered q3d on days 1, 4 and 7; assay type: functional; settings: route intraperitoneal
Procedure, shortened: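 Mice implanted ip with 10^5 L1210 leukemia cells. Drug was dissolved in 0.005 M sodium phosphate buffer, pH 7.4, freshly prepared before use, and injected ip on days 1, 4 and 7 after implantation. The dose range tested was 20–160 mg/kg. Five mice per group, 15 controls. Read-out is the percent increase in median life span versus untreated mice.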

[7] = Retardation factor of the compound using CHCl3-MeOH at ratio of 3:1 as solvent system by thin layer chromatography; assay type: physicochemical
Mus musculus = assay: Toxicity in mouse xenografted with mouse L1210 cells assessed as body weight loss at 80 to 160 mg/kg, ip administered q3d on days 1,4 and 7; assay type: organism-based; design: dose 80-160 mg/kg, route intraperitoneal; settings: in vivo
Procedure, shortened: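 Mice were implanted ip with 10^5 L1210 cells and dosed ip on days 1, 4 and 7 after implantation. Soluble compounds were dissolved in freshly prepared 0.005 M sodium phosphate, pH 7.4; an insoluble one was suspended in 10% Tween 80. Groups had five mice, with 15 untreated controls, and body weight loss was scored as toxicity.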

CCRF-CEM = assay: Growth inhibition of human CCRF-CEM cells; assay type: functional; settings: read-out: ID50 (the source's name)
Procedure, shortened: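 Human lymphoblastic leukaemia CCRF-CEM cells were grown in culture with the compound, and the concentration giving 50% growth inhibition (ID50) was reported in µg/mL.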

L1210 [8] = assay: Anticancer activity against mouse L1210 cells xenografted in mouse assessed as increase in median host survival at 120 mg/kg, ip administered q3d on days 1, 4, 7; assay type: functional; settings: route intraperitoneal
L1210 [9] = assay: Antitumor activity against mouse L1210 cells xenografted in mouse assessed as increase in median host lifespan at 15 mg/kg, ip administered q3d on days 1, 4 and 7; assay type: functional; settings: route intraperitoneal
Procedure, shortened: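 L1210 murine leukemia, 10^5 cells implanted ip; drug given ip on days 1, 4 and 7 after implantation, as disodium salt in aqueous solution. Five mice per treated group, 15 untreated controls. Read-out is the percent increase in median survival time over untreated mice.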

Row | Rf [2] | Rf [5] | Rf [7] | IC50 (CCRF-CEM) [µg/mL] | SMILES | Rf [1] | Rf [3] | Rf [4] | Activity (L1210 [6]) [%] | Activity (Mus musculus) | survival at 120 mg/kg (L1210 [8]) [%] | Activity (L1210 [9]) [%]
1 | 0.46 | 0.82 | 0.78 | 3.8 (≈ 4.61 µM) | CCOC(=O)CC[C@H](NC(=O)CC[C@H](NC(=O)c1ccc(N(C)Cc2cnc3nc(N)nc(N)c3n2)cc1)C(=O)N[C@@H](CCC(=O)OCC)C(=O)OCC)C(=O)OCC | – | – | – | – | – | – | –
2 | 0.43 | 0.82 | 0.77 | 9 (≈ 10.9 µM) | CCOC(=O)CC[C@H](NC(=O)CC[C@@H](NC(=O)c1ccc(N(C)Cc2cnc3nc(N)nc(N)c3n2)cc1)C(=O)N[C@@H](CCC(=O)OCC)C(=O)OCC)C(=O)OCC | – | – | – | – | – | – | –
3 | 0.4 | 0.82 | 0.77 | – | CCOC(=O)CCC(NC(=O)CCC(NC(=O)c1ccc(N(C)Cc2cnc3nc(N)nc(N)c3n2)cc1)C(=O)NC(CCC(=O)OCC)C(=O)OCC)C(=O)OCC (mixture of isomers) | 0.82 | 0.68 | 0.47 | – | – | – | –

Second part, the molecule before the results:

Row | SMILES | Rf [2] | Rf [5] | Rf [7] | IC50 (CCRF-CEM) [µg/mL] | Rf [1] | Rf [3] | Rf [4] | Activity (L1210 [6]) [%] | Activity (Mus musculus) | survival at 120 mg/kg (L1210 [8]) [%] | Activity (L1210 [9]) [%]
4 | CCOC(=O)CC[C@H](NC(=O)CC[C@H](NC(=O)c1ccc(N(C)Cc2cnc3nc(N)nc(N)c3n2)cc1)C(=O)O)C(=O)OCC [listing 1 of 2 here] | 0.01 | 0.23 | 0.02 | 0.88 (≈ 1.38 µM) | 0.44 | 0.35 | 0.2 | 40 | Toxic | – | –
5 | CCOC(=O)CC[C@H](NC(=O)[C@H](CCC(=O)O)NC(=O)c1ccc(N(C)Cc2cnc3nc(N)nc(N)c3n2)cc1)C(=O)OCC | 0.04 | 0.28 | 0.1 | > 10 | 0.58 | 0.46 | 0.31 | 10 | Toxic | – | –
6 | CCOC(=O)CC[C@H](NC(=O)CC[C@H](NC(=O)c1ccc(N(C)Cc2cnc3nc(N)nc(N)c3n2)cc1)C(=O)OCC)C(=O)OCC | 0.44 | 0.79 | 0.76 | 1.8 (≈ 2.7 µM) | – | – | – | – | – | – | –
7 | CCOC(=O)CC[C@H](NC(=O)c1ccc(N(C)Cc2cnc3nc(N)nc(N)c3n2)cc1)C(=O)N[C@@H](CCC(=O)OCC)C(=O)OCC | 0.4 | 0.79 | 0.73 | 0.85 (≈ 1.27 µM) | – | – | – | – | – | – | –
8 | CCOC(=O)CC[C@H](NC(=O)CC[C@H](NC(=O)c1ccc(N(C)Cc2cnc3nc(N)nc(N)c3n2)cc1)C(=O)O)C(=O)OCC [listing 2 of 2 here] | – | – | – | – | – | – | – | – | – | 77 | –
9 | CN(Cc1cnc2nc(N)nc(N)c2n1)c1ccc(C(=O)N[C@@H](CCC(=O)[O-])C(=O)[O-])cc1.[Na+].[Na+] [METHOTREXATE SODIUM] | – | – | – | – | – | – | – | – | – | – | 60
10 | CN(Cc1cnc2nc(N)nc(N)c2n1)c1ccc(C(=O)N[C@@H](CCC(=O)O)C(=O)O)cc1 [METHOTREXATE] | – | – | – | 0.003 (≈ 0.0066 µM) | – | – | – | – | – | – | –
